Assay results from ChEMBL document CHEMBL3259541, “Synthesis and biological evaluation of antimetastatic agents predicated upon dihydromotuporamine C and its carbocyclic derivatives” (J Med Chem, 2014).

Key:
CHO = test: Cytotoxicity against CHO cells assessed as cell growth after 48 hrs incubation by MTS assay in presence of 1 mM aminoguanidine; assay type: cell-based; details: Cricetulus griseus
Summary of the method: (§1)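 CHO and polyamine-transport-deficient CHO-MG* cells pretreated 24 h with 1 mM aminoguanidine, then exposed to compound for 48 h at 37 °C. Triplicate. IC50 taken as 50% growth inhibition. PTS selectivity expressed as the CHO-MG*/CHO IC50 ratio.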

L3.6pl [1] = test: Effect on intracellular ceramide population in human L3.6PL cells assessed as sphingomyelin N20:0 level measured per mg of protein at 0.6 uM after 48 hrs incubation by mass spectrometry analysis (reference value: 0.09 +/- 0.03 nmol); assay type: functional
L3.6pl [2] = test: Effect on intracellular ceramide population in human L3.6PL cells assessed as sphingomyelin N19:0 level measured per mg of protein at 0.6 uM after 48 hrs incubation by mass spectrometry analysis (reference value: 0.01 +/- 0.01 nmol); assay type: functional
L3.6pl [3] = test: Effect on intracellular ceramide population in human L3.6PL cells assessed as sphingomyelin N20:0 level measured as contribution to total ceramide population at 0.6 uM after 48 hrs incubation by mass spectrometry analysis (reference value: 1.1%); assay type: functional
L3.6pl [4] = test: Effect on intracellular ceramide population in human L3.6PL cells assessed as sphingomyelin N16:0 level measured per mg of protein at 0.6 uM after 48 hrs incubation by mass spectrometry analysis (reference value: 3.21 +/- 0.90 nmol); assay type: functional
L3.6pl [5] = test: Effect on intracellular ceramide population in human L3.6PL cells assessed as sphingomyelin N16:0 level measured as contribution to total ceramide population at 0.6 uM after 48 hrs incubation by mass spectrometry analysis (reference value: 37.3%); assay type: functional
L3.6pl [6] = test: Effect on intracellular ceramide population in human L3.6PL cells assessed as sphingomyelin N18:1 level measured per mg of protein at 0.6 uM after 48 hrs incubation by mass spectrometry analysis (reference value: 0.08 +/- 0.02 nmol); assay type: functional
L3.6pl [7] = test: Effect on intracellular ceramide population in human L3.6PL cells assessed as sphingomyelin N24:2 level measured per mg of protein at 0.6 uM after 48 hrs incubation by mass spectrometry analysis (reference value: 0.25 +/- 0.09 nmol); assay type: functional
L3.6pl [8] = test: Effect on intracellular ceramide population in human L3.6PL cells assessed as sphingomyelin N23:1 level measured per mg of protein at 0.6 uM after 48 hrs incubation by mass spectrometry analysis (reference value: 0.13 +/- 0.05 nmol); assay type: functional
L3.6pl [9] = test: Effect on intracellular ceramide population in human L3.6PL cells assessed as sphingomyelin N25:1 level measured per mg of protein at 0.6 uM after 48 hrs incubation by mass spectrometry analysis (reference value: 0.02 +/- 0.02 nmol); assay type: functional
L3.6pl [10] = test: Effect on intracellular ceramide population in human L3.6PL cells assessed as sphingomyelin N24:1 level measured per mg of protein at 0.6 uM after 48 hrs incubation by mass spectrometry analysis (reference value: 0.85 +/- 0.38 nmol); assay type: functional
L3.6pl [11] = test: Effect on intracellular ceramide population in human L3.6PL cells assessed as sphingomyelin N23:0 level measured per mg of protein at 0.6 uM after 48 hrs incubation by mass spectrometry analysis (reference value: 0.08 +/- 0.04 nmol); assay type: functional
L3.6pl [12] = test: Effect on intracellular ceramide population in human L3.6PL cells assessed as sphingomyelin N24:3 level measured per mg of protein at 0.6 uM after 48 hrs incubation by mass spectrometry analysis (reference value: 0.05 +/- 0.02 nmol); assay type: functional
L3.6pl [13] = test: Effect on intracellular ceramide population in human L3.6PL cells assessed as sphingomyelin N23:2 level measured per mg of protein at 0.6 uM after 48 hrs incubation by mass spectrometry analysis (reference value: 0.03 +/- 0.02 nmol); assay type: functional
polyamine transporter = test: Selectivity ratio of IC50 for polyamine transporter deficient CHO-MG cells to IC50 for CHO cells by MTS assay; assay type: ADME, cell-based, Cricetulus griseus; details: chinese hamster, polyamine transporter deficient CHO-MG cells and CHO cells; read-out: Ratio IC50; summary of the method: as §1
L3.6pl [14] = test: Effect on intracellular ceramide population in human L3.6PL cells assessed as sphingomyelin N18:0 level measured per mg of protein at 0.6 uM after 48 hrs incubation by mass spectrometry analysis (reference value: 0.38 +/- 0.11 nmol); assay type: functional
[15] = Cytotoxicity against human L3.6PL cells assessed as inhibition of cell growth after 48 hrs incubation by MTS assay in presence of 250 uM aminoguanidine treated 24 hrs prior compound addition; assay type: functional, cell-based; details: for IC50: Homo sapiens, L3.6pl
Summary of the method: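 L3.6pl cells pretreated 24 h with 250 μM aminoguanidine, then incubated with compound for 48 h at 37 °C. Triplicate. IC50 is the concentration giving 50% growth inhibition and IC5 the concentration giving 5% inhibition, both versus untreated control.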

L3.6pl [16] = test: Effect on intracellular ceramide population in human L3.6PL cells assessed as sphingomyelin N16:1 level measured per mg of protein at 0.6 uM after 48 hrs incubation by mass spectrometry analysis (reference value: 0.24 +/- 0.04 nmol); assay type: functional
L3.6pl [17] = test: Effect on intracellular ceramide population in human L3.6PL cells assessed as sphingomyelin N22:1 level measured as contribution to total ceramide population at 0.6 uM after 48 hrs incubation by mass spectrometry analysis (reference value: 6.5%); assay type: functional
L3.6pl [18] = test: Effect on intracellular ceramide population in human L3.6PL cells assessed as sphingomyelin N24:0 level measured per mg of protein at 0.6 uM after 48 hrs incubation by mass spectrometry analysis (reference value: 0.22 +/- 0.06 nmol); assay type: functional
L3.6pl [19] = test: Effect on intracellular ceramide population in human L3.6PL cells assessed as sphingomyelin N15:0 level measured per mg of protein at 0.6 uM after 48 hrs incubation by mass spectrometry analysis (reference value: 0.09 +/- 0.02 nmol); assay type: functional
L3.6pl [20] = test: Effect on intracellular ceramide population in human L3.6PL cells assessed as sphingomyelin N22:2 level measured per mg of protein at 0.6 uM after 48 hrs incubation by mass spectrometry analysis (reference value: 0.02 +/- 0.00 nmol); assay type: functional
L3.6pl [21] = test: Effect on intracellular ceramide population in human L3.6PL cells assessed as sphingomyelin N14:0 level measured per mg of protein at 0.6 uM after 48 hrs incubation by mass spectrometry analysis (reference value: 0.12 +/- 0.03 nmol); assay type: functional
L3.6pl [22] = test: Effect on intracellular ceramide population in human L3.6PL cells assessed as sphingomyelin N22:0 level measured per mg of protein at 0.6 uM after 48 hrs incubation by mass spectrometry analysis (reference value: 0.30 +/- 0.10 nmol); assay type: functional
L3.6pl [23] = test: Effect on intracellular ceramide population in human L3.6PL cells assessed as sphingomyelin N17:0 level measured per mg of protein at 0.6 uM after 48 hrs incubation by mass spectrometry analysis (reference value: 0.09 +/- 0.03 nmol); assay type: functional
L3.6pl [24] = test: Effect on intracellular ceramide population in human L3.6PL cells assessed as sphingomyelin N21:0 level measured per mg of protein at 0.6 uM after 48 hrs incubation by mass spectrometry analysis (reference value: 0.03 +/- 0.01 nmol); assay type: functional

| Compound | IC50 (CHO) [µM] | Activity (L3.6pl [1]) [nmol] | Activity (L3.6pl [2]) [nmol] | Activity (L3.6pl [3]) [%] | Activity (L3.6pl [4]) [nmol] | Activity (L3.6pl [5]) [%] | Activity (L3.6pl [6]) [nmol] | Activity (L3.6pl [7]) [nmol] | Activity (L3.6pl [8]) [nmol] | Activity (L3.6pl [9]) [nmol] | Activity (L3.6pl [10]) [nmol] | Activity (L3.6pl [11]) [nmol] | Activity (L3.6pl [12]) [nmol] | Activity (L3.6pl [13]) [nmol] | selectivity ratio (polyamine transporter) | Activity (L3.6pl [14]) [nmol] | IC5 [15] [µM] | IC50 [15] [µM] | Activity (L3.6pl [16]) [nmol] | Activity (L3.6pl [17]) [%] | also measured |
| --- | --- | --- | --- | --- | --- | --- | --- | --- | --- | --- | --- | --- | --- | --- | --- | --- | --- | --- | --- | --- | --- |
| Cl.NCCCNCCCNCC1CCCCCCCCCCCCCC1 | 82.9 | 0.15 | 0.02 | 1.5 | 4.36 | 38.4 | 0.14 | 0.31 | 0.17 | 0.03 | 1.1 | 0.1 | 0.06 | 0.02 | 1 | 0.54 | 80 | 89.4 | 0.34 | 4.6 | Activity (L3.6pl [18]): 0.25 nmol; Activity (L3.6pl [19]): 0.17 nmol; Activity (L3.6pl [20]): 0.03 nmol; Activity (L3.6pl [21]): 0.2 nmol; Activity (L3.6pl [22]): 0.46 nmol; Activity (L3.6pl [23]): 0.16 nmol; Activity (L3.6pl [24]): 0.04 nmol |
| Cl.NCCCNCCCN1CCCCCCCCCCCCCC1 | 2.9 | 0.14 | 0.02 | 0.6 | 4.01 | 20.3 | 0.13 | 0.27 | 0.15 | 0.03 | 0.99 | 0.09 | 0.06 | 0.02 | 1 | 0.47 | 0.6 | 0.99 | 0.31 | 18.6 | Activity (L3.6pl [18]): 0.21 nmol; Activity (L3.6pl [19]): 0.15 nmol; Activity (L3.6pl [20]): 0.02 nmol; Activity (L3.6pl [21]): 0.24 nmol; Activity (L3.6pl [22]): 0.4 nmol; Activity (L3.6pl [23]): 0.14 nmol; Activity (L3.6pl [24]): 0.04 nmol |
